Sampled rows, rich in hits. Any-hit rate of the full collection: about 3.8%.
MrgX1 ag = agonists of human MrgX1 receptor, primary screen, HEK293 cells, Fluo-4 calcium flux; Fluo-4 calcium fluorescence, agonist mode; hits give high values; B-score at 10 µM; actives 0.44% (n = 310,000); AID 588627, 2011; Mas-related G-protein coupled receptor member X1 (Homo sapiens), Q96LB2;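 active means calcium response B-score plate-corrected fluorescence ratio at least 3 library SD, with starting fluorescence B-score inside 5 SD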
Target sequence (Q96LB2 whole entry, looked up): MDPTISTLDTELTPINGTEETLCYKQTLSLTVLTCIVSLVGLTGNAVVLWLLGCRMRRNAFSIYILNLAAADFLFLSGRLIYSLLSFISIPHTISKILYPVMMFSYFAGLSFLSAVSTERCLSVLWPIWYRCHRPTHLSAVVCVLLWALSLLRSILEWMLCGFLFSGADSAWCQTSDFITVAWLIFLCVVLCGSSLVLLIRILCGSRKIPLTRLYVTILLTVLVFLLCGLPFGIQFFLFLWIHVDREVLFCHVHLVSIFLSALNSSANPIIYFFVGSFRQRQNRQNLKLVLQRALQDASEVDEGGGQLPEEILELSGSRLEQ
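Material: MrgX1-expressing HEK293 cells; input: 15,000 cells per well; doses: test compound given as first of three sequential additions; schedule: overnight plating before 1 h dye loading; technique: Fluo-4 NW calcium-flux fluorescence, kinetic read; evaluation: baseline-normalised fluorescence change ratio, B-scored; control set: plate-wise positive and negative controls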
RGS4 pot = RGS4 potentiators or activators, primary screen, cell-based, HEK293 M3R inducible RGS4, calcium flux; actives 0.92% (n = 310,000); B-score at 10 µM; carbachol calcium flux Fluo4; hits give low values; AID 463111, 2010;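 active means B-score of the integrated calcium signal more than 4 SD below the library mean, with starting fluorescence not abnormally high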;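 further: negative B-score means reduced calcium response which marks RGS4 activation or potentiation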
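Assay system: HEK293 FlpIn-TREx cells, stable M3R, doxycycline-inducible RGS4 / Probe or stimulus: carbachol, ECmax concentration / Times: overnight RGS4 induction, 30 min dye load 37 °C, 20 min compound RT / Signal: kinetic calcium fluorescence imaging with Fluo4-AM dye, 2 µM / Measure: Agonist-evoked peak-minus-minimum fluorescence over baseline, integrated ratio, B score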
MrgX1 antagonist = antagonists of human MrgX1 receptor, primary screen, HEK293 cells, Fluo-4 calcium flux. Mas-related G-protein coupled receptor member X1 (Homo sapiens), Q96LB2. actives 1.3% (n = 310,000). AID 588676, 2011. B-score at 10 µM. BAM8-22 antagonism; hits give low values;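 active means calcium-response B-score plate-corrected more than 3 library SD below zero, starting fluorescence within 5 deviations, no agonist response on first addition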;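 further: peak minus trough fluorescence over baseline after final BAM8-22 challenge near maximal dose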
MrgX1 allo act = positive allosteric modulators of MrgX1, primary screen, HEK293 cells, Fluo-4 calcium flux | FDSS; hits give high values | B-score at 10 µM | actives 0.63% (n = 310,000);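 active means plate-corrected calcium response at least 3 library SD above typical, normal starting fluorescence, not activating the receptor alone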;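 further: compound read alongside a low EC10 to EC30 dose of BAM8-22 agonist; peak minus trough fluorescence over baseline measured at the second addition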
RGS4 block = RGS4 inhibitors, primary screen, cell-based, HEK293 M3R inducible RGS4, calcium flux; Regulator of G-protein signaling 4 (Homo sapiens), P49798; Fluo-4 calcium flux; hits give high values; triggered by carbachol at its EC20; B-score at 10 µM; actives 0.45% (n = 310,000); AID 463165, 2010;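 active means B-score, a plate-corrected calcium signal, over three deviations above library mean, with baseline fluorescence within five deviations of library mean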;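 further: RGS4 expression induced by doxycycline in cells with stable M3 receptor; B-score is computed from the integrated fluorescence ratio over baseline after carbachol; higher B-score means a larger calcium signal and so more RGS4 inhibition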
Target sequence (P49798 whole entry, looked up): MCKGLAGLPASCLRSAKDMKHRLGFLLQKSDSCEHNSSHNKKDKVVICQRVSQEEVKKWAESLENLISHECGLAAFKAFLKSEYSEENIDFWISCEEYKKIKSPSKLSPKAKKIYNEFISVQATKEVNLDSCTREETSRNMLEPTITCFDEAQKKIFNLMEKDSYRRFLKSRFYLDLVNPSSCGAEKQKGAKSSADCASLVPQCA
Hep lipid drop = inhibitors of hepatocyte lipid droplet formation, primary screen, imaging, high-throughput imaging, BODIPY stain; inhibition, % at 6.5 µM; AML12 mouse hepatocytes, oleate lipid droplets; actives 0.4% (n = 240,000); AID 1656, 2009;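 active means lipid droplet intensity inhibited by at least 50%, with more than 500 cells counted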
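Material – AML12 mouse liver cells · Also added – oleate loading, 100 µM · Compound dosing – 6.5 µM single-point dosing · Times – overnight treatment with compound plus oleate · Measured by – fluorescence imaging, 20x objective, two fields per well · Read-out – percent inhibition of filter-corrected integrated lipid droplet intensity per well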
MrgX1 antag conf = MrgX1 receptor antagonists, duplicate retest, confirmation, HEK293 cells, Fluo-4 calcium flux | shares compounds with MrgX1 antagonist | BAM8-22 calcium flux; hits give low values | remaining BAM8-22 calcium response % of control (hits give low values), % at 10 µM | actives 19% (n = 2,300) | AID 602420, 2012;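 active means remaining agonist calcium response no higher than 100% minus 3 SD of agonist-only control wells, with starting fluorescence near control levels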;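 further: agonist BAM8-22 given at a near maximal EC90 to ECmax level; peak minus minimum fluorescence divided by baseline after agonist addition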
HEK293 Ca flux = nonspecific calcium signal in parental HEK293, confirmation, counter-screen for MrgX1 antagonist project, parental HEK293 cells, Fluo-4 calcium flux. fluorescence ratio F(max-min)/F0 at 10 µM. Fluo-4 calcium fluorescence, FDSS. AID 624111, 2012. actives 2% (n = 4,000). shares compounds with MrgX1 antagonist;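 active means duplicate-averaged calcium fluorescence ratio at least three times the standard deviation of buffer wells, a nonspecific response in parental cells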
HEK293 Ca counter = calcium response in parental HEK293 cells, primary screen, counter-screen for MrgX1 allosteric activator project, cell-based, Fluo-4 calcium flux, duplicate; fluorescence ratio F(max-min)/F0 at 10 µM; Fluo-4 fluorescence ratio; hits give high values; actives 0.4% (n = 4,000); shares compounds with MrgX1 antagonist;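 active means calcium fluorescence ratio, averaged over duplicates, at least 3 SD of the buffer-well ratio, meaning a nonspecific response in receptor-free cells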;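 further: untransfected parental HEK293 lacking MrgX1 used as counterscreen for MrgX1 allosteric activators; fluorescence change taken during the second addition on a kinetic imager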
HEK293 Ca cntr2 = calcium response in parental HEK293 cells, primary screen, counter-screen for MrgX1 agonist project, cell-based, Fluo-4 calcium flux, duplicate, agonist mode; shares compounds with MrgX1 antagonist; Fluo-4 calcium fluorescence (FDSS); hits give high values; fluorescence ratio F(max-min)/F0 at 10 µM; actives 8.7% (n = 4,000); AID 624115, 2012;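 active means calcium fluorescence ratio at least three times the spread of buffer wells, meaning a non-specific response in parental cells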
Starred values were filed as active, the others as inactive; i = inactive; nt = no result shown.

SMILES | MrgX1 ag | RGS4 pot | MrgX1 antagonist | MrgX1 allo act | RGS4 block | Hep lipid drop | MrgX1 antag conf | HEK293 Ca flux | HEK293 Ca counter | HEK293 Ca cntr2
CCN(c1cccc(C)c1)S(=O)(=O)c1cc2c3c(c1)CCC(=O)N3CCC2 | i | i | i | i | i | nt | nt | nt | nt | nt
COc1ccc(-n2nnnc2S(=O)(=O)Cc2ccc(C(=O)O)cc2)cc1 | i | i | -8.2* | i | i | -5 | i | i | i | i
OCCC1CN(Cc2ccon2)CCN1Cc1ccc(F)c(F)c1 (stereo not drawn) | i | i | -8.5* | i | i | -1 | i | i | i | i
CC(C)(C)N(Cc1ccccc1)C(=O)COC(=O)CSc1ccc([N+](=O)[O-])cc1 | i | i | -9.9* | i | i | nt | i | i | i | i
O=C(Nc1ccccc1)N1CCCC(c2nc(-c3ccc(F)cc3)no2)C1 (stereo not drawn) | i | i | i | i | i | nt | nt | nt | nt | nt
Cc1nn2c(NCCN3CCOCC3)c3c(nc2c1-c1ccccc1)CCCC3 | i | i | -5.9* | i | i | 24 | i | i | i | i
Cc1ccccc1-c1nnc(SCC(=O)N2CCCC2)o1 | i | i | i | i | i | 1 | nt | nt | nt | nt
CN(C)S(=O)(=O)c1cccc(NC(=O)CN2C(=O)C3C4C=CC(C4)C3C2=O)c1 (stereo not drawn) | i | i | -6.8* | i | i | -14 | i | i | i | i
C=C(C)CSc1nc2c(c(=O)[nH]c(=O)n2C)n1Cc1ccccc1 | i | i | -4.8* | i | i | 2 | 83%* | i | i | i
Cc1c(C(=O)N2CCc3ccccc3C2)oc2ccccc12 | i | i | i | i | i | 8 | nt | nt | nt | nt
O=C(CSc1nnc2ccc(-c3ccccn3)nn12)NCCc1ccccc1 | i | i | -13* | i | i | nt | 84%* | i | i | i
O=C(Cn1cc2c(n1)CCCC2)N1CCc2ccccc21 | i | i | -7.1* | i | i | 13 | i | i | i | i
NC(=O)C1CCCNC1 (stereo not drawn) | i | i | i | i | i | 0 | nt | nt | nt | nt
Cc1ccc(C)c(N2CCN(S(=O)(=O)c3ccc4c(c3)C(C)(C)C(=O)N4C)CC2)c1 | i | i | i | i | i | -11 | nt | nt | nt | nt
CCOCCCNC(=O)c1ccc2c(c1)ncn2-c1cccc(C)c1 | i | i | i | i | i | -3 | nt | nt | nt | nt
Cc1ccc(NC(=O)N2CCN(C(=O)C3CCCO3)CC2)cc1 (stereo not drawn) | i | i | -5.9* | i | i | -2 | i | i | i | i
Cc1ccc(N2C(=O)N(CC(=O)Nc3ccc(C)cc3Cl)C(=O)C2C)cc1 (stereo not drawn) | i | i | -10* | i | i | nt | 77%* | i | i | i
Cc1ccc([N+](=O)[O-])cc1S(=O)(=O)Nc1ccccn1 | i | i | i | i | i | 22 | nt | nt | nt | nt
CCn1cc(CN2CCc3c([nH]c4ccccc34)C2c2cccc(OC)c2OC)c(C)n1 (stereo not drawn) | i | i | -5.4* | i | i | 18 | i | i | i | i
NC(=NCCc1ccccc1)NS(=O)(=O)c1ccccc1F | i | i | i | i | i | -21 | nt | nt | nt | nt
CCCn1c(C(C)Nc2nc(-c3ccc(Cl)c([N+](=O)[O-])c3)cs2)nc2cc(Cl)c(N3CCCCC3)cc21 (stereo not drawn) | i | i | i | i | i | nt | nt | nt | nt | nt
CC1=C(C(=O)OC2CCCC(C)C2)C(c2ccccc2)NC(=O)N1 (stereo not drawn) | i | i | i | i | i | 0 | nt | nt | nt | nt
COc1ccccc1NC(=O)c1oc2ccccc2c1NC(=O)c1ccco1 | i | i | -5.2* | i | i | 4 | 77%* | i | i | i
Cn1nccc1C(=O)NC1CCN(Cc2ccccc2)CC1 | i | i | i | i | i | -9 | nt | nt | nt | nt
CC(C)Oc1ccc(C(=O)N2CCCc3ccccc32)cc1 | i | i | -6.3* | i | i | nt | i | i | i | i
COc1ccc(C2(O)CCN(CC(=O)Nc3nccs3)CC2)c(OC)c1 | i | i | i | i | i | 20 | nt | nt | nt | nt
O=C(NNC(=O)c1csc(N2CCOCC2)n1)c1ccc(Cl)nc1 | i | i | i | i | i | nt | nt | nt | nt | nt
CCC(=O)Nc1ccccc1C(=O)OCC(=O)c1ccc2ccccc2c1 | i | i | -6.3* | i | i | -4 | i | i | i | i
Cc1c(C=O)c2ccccn2c1C(=O)c1ccc(F)cc1 | i | i | i | i | i | -10 | nt | nt | nt | nt
c1ccc(CNc2ncnc3c2cnn3-c2ccccc2)cc1 | i | i | i | i | i | nt | nt | nt | nt | nt
